Values after ≈ are worked out from the molar mass of the structure shown.
What was measured:
HCT-116 = test: Growth inhibition of human HCT116 cells; type: functional
[1] = Growth inhibition of human RPMI8266 cells; type: functional
[2] = Growth inhibition of human […] cells; type: functional
HOP-62 = test: Growth inhibition of human HOP62 cells; type: functional
NCI-H322M = test: Growth inhibition of human NCI-H322M cells; type: functional
TK-10 = test: Growth inhibition of human TK10 cells; type: functional
In short: (§1)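 Tested at the NCI in its human disease-oriented in vitro screen of 60 tumour cell lines, following the Monks et al. methods. Activity is expressed as GI50, given as log molar values.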

HCT-15 = test: Growth inhibition of human HCT15 cells; type: functional
SF-295 = test: Growth inhibition of human SF295 cells; type: functional; in short: as §1
EKVX = test: Growth inhibition of human EKVX cells; type: functional
KM-20L2 = test: Growth inhibition of human KM20L2 cells; type: functional
SNB-75 = test: Growth inhibition of human SNB75 cells; type: functional; in short: as §1
Malme-3M = test: Growth inhibition of human MALME-3M cells; type: functional
[3] = Growth inhibition of human DMS144 cells; type: functional
MOLT-4 = test: Growth inhibition of human MOLT4 cells; type: functional
[4] = Growth inhibition of human OVACR4 cells; type: functional
NCI-H226 = test: Growth inhibition of human NCI-H226 cells; type: functional
SF-268 = test: Growth inhibition of human SF268 cells; type: functional; in short: as §1
UO-31 = test: Growth inhibition of human UO31 cells; type: functional; in short: as §1
SF-539 = test: Growth inhibition of human SF539 cells; type: functional; in short: as §1
HCC 2998 = test: Growth inhibition of human HCC2998 cells; type: functional
SR = test: Growth inhibition of human SR cells; type: functional; in short: as §1
A549 = test: Growth inhibition of human A549 cells; type: functional
XF498 = test: Growth inhibition of human XF498 cells; type: functional; in short: as §1
CAKI-1 = test: Growth inhibition of human CAKI1 cells; type: functional
M14 = test: Growth inhibition of human M14 cells; type: functional
UACC-257 = test: Growth inhibition of human UACC257 cells; type: functional; in short: as §1
[5] = Growth inhibition of human OVACR8 cells; type: functional
UACC-62 = test: Growth inhibition of human UACC62 cells; type: functional; in short: as §1
SK-OV-3 = test: Growth inhibition of human SK-OV-3 cells; type: functional; in short: as §1
[6] = Growth inhibition of human HL60(TB) cells; type: functional, HL-60(TB); conditions: HL-60
NCI-H522 = test: Growth inhibition of human NCI-H522 cells; type: functional
K562 = test: Growth inhibition of human K562 cells; type: functional
786-0 = test: Growth inhibition of human 786-0 cells; type: functional
[7] = Growth inhibition of human OVACR5 cells; type: functional
SK-MEL-28 = test: Growth inhibition of human SK-MEL-28 cells; type: functional; in short: as §1
NCI-H460 = test: Growth inhibition of human NCI-H460 cells; type: functional
HOP-92 = test: Growth inhibition of human HOP92 cells; type: functional
COLO 205 = test: Growth inhibition of human COLO205 cells; type: functional
HCT-8 = test: Growth inhibition of human HCT8 cells; type: functional; conditions: read-out: ED50 (the source's name)
In short: (§2)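 In-house cytotoxicity assay following an NCI protocol, run on a panel of human tumour lines: KB nasopharyngeal epidermoid carcinoma and HCT-8 ileocecal adenocarcinoma. Potency is reported as ED50 in µg/mL.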

CCRF-CEM = test: Growth inhibition of human CCRF-CEM cells; type: functional
SW-620 = test: Growth inhibition of human SW620 cells; type: functional; in short: as §1
HOP-18 = test: Growth inhibition of human HOP18 cells; type: functional
ACHN = test: Growth inhibition of human ACHN cells; type: functional
DMS-273 = test: Growth inhibition of human DMS273 cells; type: functional
U-251 = test: Growth inhibition of human U251 cells; type: functional; in short: as §1
KM12 = test: Growth inhibition of human KM12 cells; type: functional
IGROV-1 = test: Growth inhibition of human IGROV1 cells; type: functional
SK-MEL-2 = test: Growth inhibition of human SK-MEL-2 cells; type: functional; in short: as §1
[8] = Growth inhibition of human LXFL529 cells; type: functional; conditions: LXFL 529
HT-29 = test: Growth inhibition of human HT29 cells; type: functional
SK-MEL-5 = test: Growth inhibition of human SK-MEL-5 cells; type: functional; in short: as §1
SNB-19 = test: Growth inhibition of human SNB19 cells; type: functional; in short: as §1
DLD-1 = test: Growth inhibition of human DLD1 cells; type: functional
KB = test: Growth inhibition of human KB cells; type: functional; conditions: read-out: ED50 (the source's name); in short: as §2
RXF 393 = test: Growth inhibition of human […] cells; type: functional
SN12C = test: Growth inhibition of human SN12C cells; type: functional; in short: as §1
[9] = read-out: ED50 (the source's name)

In the case of CC1=CC(=O)c2[nH]c3ccccc3c2C1=O [MURRAYAQUINONE A], the GI50 (HCT-116) is reported as 4.47 µM, the GI50 [1] is reported as 5.89 µM and the GI50 [2] is reported as 4.57 µM. It also gave a GI50 (HOP-62) of 25.1 µM, a GI50 (NCI-H322M) of 25.1 µM and a GI50 (TK-10) of 5.01 µM. It also gave a GI50 (HCT-15) of 4.17 µM, a GI50 (SF-295) of 4.37 µM and a GI50 (EKVX) of 4.07 µM. It also gave a GI50 (KM-20L2) of 25.1 µM, a GI50 (SNB-75) of 4.37 µM and a GI50 (Malme-3M) of 4.9 µM. It also gave a GI50 [3] of 4.27 µM, a GI50 (MOLT-4) of 5.37 µM and a GI50 [4] of 4.17 µM. For the same molecule, the GI50 (NCI-H226) was 6.61 µM, the GI50 (SF-268) was 4.37 µM and the GI50 (UO-31) was 3.98 µM. For the same molecule, the GI50 (SF-539) was 4.27 µM, the GI50 (HCC 2998) was 7.08 µM and the GI50 (SR) was 5.75 µM. For the same molecule, the GI50 (A549) was 25.1 µM, the GI50 (XF498) was 4.37 µM and the GI50 (CAKI-1) was 14.5 µM. For the same molecule, the GI50 (M14) was 4.17 µM, the GI50 (UACC-257) was 4.57 µM and the GI50 [5] was 3.98 µM. The GI50 (UACC-62) was 4.17 µM, the GI50 (SK-OV-3) was 20.9 µM and the GI50 [6] was 4.07 µM. It also gave a GI50 (NCI-H522) of 3.8 µM, a GI50 (K562) of 5.62 µM and a GI50 (786-0) of 4.27 µM. For the same molecule, the GI50 [7] was 5.37 µM, the GI50 (SK-MEL-28) was 4.47 µM and the GI50 (NCI-H460) was 8.13 µM. It also gave a GI50 (HOP-92) of 3.98 µM, a GI50 (COLO 205) of 4.07 µM and an EC50 (COLO 205; [9]) of 3.85 µg/mL (≈ 18.2 µM). For the same molecule, the EC50 (HCT-8) was 5.5 µg/mL (≈ 26 µM), the GI50 (CCRF-CEM) was 3.31 µM and the GI50 (SW-620) was 3.98 µM. It also gave a GI50 (HOP-18) of 3.39 µM, a GI50 (ACHN) of 4.17 µM and a GI50 (DMS-273) of 4.27 µM. It also gave a GI50 (U-251) of 15.5 µM, a GI50 (KM12) of 4.37 µM and a GI50 (IGROV-1) of 6.61 µM. It also gave a GI50 (SK-MEL-2) of 5.37 µM, a GI50 [8] of 4.27 µM and a GI50 (HT-29) of 17.8 µM. The GI50 (SK-MEL-5) was 4.27 µM, the EC50 (SK-MEL-5; [9]) was 2.58 µg/mL (≈ 12.2 µM) and the GI50 (SNB-19) was 25.1 µM. It also gave a GI50 (DLD-1) of 5.01 µM, an EC50 (KB) of 5.18 µg/mL (≈ 24.5 µM) and a GI50 (RXF 393) of 3.47 µM. For the same molecule, the GI50 (SN12C) was 4.57 µM.

— ChEMBL document CHEMBL1142636 (2000)
